Reference: ChEMBL document CHEMBL1138515, “Synthesis and biological characterization of B-ring amino analogues of potent benzothiadiazine hepatitis C virus polymerase inhibitors” (J Med Chem, 2009)
pEC50, pIC50: −log10 of the molar value.

Key:
Hepatitis C virus = experiment: Antiviral activity against HCV1a H77 assessed as inhibition of viral replication by cell-based replicon assay; type: functional, organism-based, Hepacivirus hominis; conditions: genotype 1a H77
Outline: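 Stable luciferase-reporter subgenomic replicon Huh-7 lines (1a H77; 1b Con1) were seeded at 5000 cells/well in DMEM with 5% FBS. The next day an eight-point half-log dilution series was added from DMSO stocks. After 3 days the cells were lysed, luciferin was added and luminescence was read. EC₅₀ came from percent inhibition of replication at each concentration.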

[1] = Inhibition of HCV1a H77 NS5B assessed as [3H]UTP incorporation into RNA by scintillation counting; set-up: species or system Hepatitis C virus (isolate H77)
Outline: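 Two-fold serial inhibitor dilutions were preincubated for 15 min at room temperature with NS5B (genotype 1a H77 or genotype 1b BK, 20-50 nM) in 20 mM Tris-Cl pH 7.4, 2 mM MnCl₂, 1 mM DTT, 1 mM EDTA and 60-125 µM GTP. Reactions were started with 20 µM CTP, 20 µM ATP, 1 µM ³H-UTP, 5 nM template RNA and RNase inhibitor, then run 2-4 h at room temperature.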

[2] = Half life in Sprague-Dawley rat at 5 mg/kg, iv; type: ADME, organism-based; set-up: dose 5 mg/kg, route intravenous; conditions: in vivo
Outline: (§1)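 Overnight-fasted Sprague-Dawley rats (n = 3) received a single 5 mg/kg iv or oral dose in DMSO/PEG400 (1:9, v/v). Mean concentrations were fitted multiexponentially. AUC₀₋ₜ was calculated by linear trapezoidal rule and extrapolated to infinity using Cₜ divided by the terminal rate constant.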

[3] = Clearance in Sprague-Dawley rat at 5 mg/kg, iv; type: ADME, organism-based; set-up: dose 5 mg/kg, route intravenous; conditions: in vivo; outline: as §1
[4] = Cmax in Sprague-Dawley rat at 5 mg/kg, po; type: ADME, organism-based; set-up: dose 5 mg/kg, route oral; conditions: in vivo; outline: as §1
[5] = Oral bioavailability in Sprague-Dawley rat at 5 mg/kg; type: ADME, organism-based; conditions: in vivo; outline: as §1
[6] = AUC (0 to infinity) in Sprague-Dawley rat at 5 mg/kg, po; type: ADME, organism-based; set-up: time infinity, dose 5 mg/kg, route oral; conditions: plasma; outline: as §1

SMILES	pEC50 (Hepatitis C virus)	pIC50 [1]	half-life [2] [h]	clearance [3] [mL/min/kg]	Cmax [4] [ng/mL]	bioavailability [5] [%]	AUC(0-inf) [6] [ng·h/mL]
CC(C)CCC1(N)C(=O)C(C2=NS(=O)(=O)c3cc(NS(C)(=O)=O)ccc3N2)=C(O)c2ccccc21 (configuration not stated)	7.54	7.92					
COc1ccc(OC)c(CNC2(CCC(C)(C)C)C(=O)C(C3=NS(=O)(=O)c4cc(NS(C)(=O)=O)ccc4N3)=C(O)c3ccccc32)c1 (configuration not stated)	7.82	8.00					
Cc1cc(CNC2(CCC(C)(C)C)C(=O)C(C3=NS(=O)(=O)c4cc(NS(C)(=O)=O)ccc4N3)=C(O)c3ccccc32)n(C)n1 (configuration not stated)	7.82	8.30					
CC(C)(C)CCC1(NCc2cccnc2)C(=O)C(C2=NS(=O)(=O)c3cc(NS(C)(=O)=O)ccc3N2)=C(O)c2ccccc21 (configuration not stated)	7.82	8.00					
CC(C)(C)CCC1(NCc2ccc(OCc3ccccc3)cc2)C(=O)C(C2=NS(=O)(=O)c3cc(NS(C)(=O)=O)ccc3N2)=C(O)c2ccccc21 (configuration not stated)	6.93	7.57					
CC(C)CCC1(NS(C)(=O)=O)C(=O)C(C2=NS(=O)(=O)c3cc(NS(C)(=O)=O)ccc3N2)=C(O)c2ccccc21 (configuration not stated)	7.16	7.62					
CON(C(C)=O)C1(CCC(C)C)C(=O)C(C2=NS(=O)(=O)c3cc(NS(C)(=O)=O)ccc3N2)=C(O)c2ccccc21 (configuration not stated)		7.08					
Cc1cc(C)c(CNC2(CCC(C)(C)C)C(=O)C(C3=NS(=O)(=O)c4cc(NS(C)(=O)=O)ccc4N3)=C(O)c3ccccc32)c(C)c1 (configuration not stated)	7.22	7.48					
COc1ccccc1CNC1(CCC(C)(C)C)C(=O)C(C2=NS(=O)(=O)c3cc(NS(C)(=O)=O)ccc3N2)=C(O)c2ccccc21 (configuration not stated)	8.22	7.82	3.2	25	400	48	1600
Cn1ccnc1CNC1(CCC(C)(C)C)C(=O)C(C2=NS(=O)(=O)c3cc(NS(C)(=O)=O)ccc3N2)=C(O)c2ccccc21 (configuration not stated)	7.54	8.05					
CC(C)CC[C@@]1(N)C(=O)C(C2=NS(=O)(=O)c3cc(NS(C)(=O)=O)ccc3N2)=C(O)c2ccccc21	7.43	8.40	0.3	35.3		0	
CC(C)(C)CCC1(NCc2ccccc2C(F)(F)F)C(=O)C(C2=NS(=O)(=O)c3cc(NS(C)(=O)=O)ccc3N2)=C(O)c2ccccc21 (configuration not stated)	7.46	7.48					
CC(C)(C)CCC1(NCc2ccc(C#N)cc2)C(=O)C(C2=NS(=O)(=O)c3cc(NS(C)(=O)=O)ccc3N2)=C(O)c2ccccc21 (configuration not stated)	7.77	7.89					
COC(=O)NC1(CCC(C)C)C(=O)C(C2=NS(=O)(=O)c3cc(NS(C)(=O)=O)ccc3N2)=C(O)c2ccccc21 (configuration not stated)	6.68	7.60					
CC(C)CC[C@@]1(NS(C)(=O)=O)C(=O)C(C2=NS(=O)(=O)c3cc(NS(C)(=O)=O)ccc3N2)=C(O)c2ccccc21	7.25	8.15	0.2	71.7		0	
CC(C)(C)CCC1(NCc2ccccc2N)C(=O)C(C2=NS(=O)(=O)c3cc(NS(C)(=O)=O)ccc3N2)=C(O)c2ccccc21 (configuration not stated)	8.10	7.77	2.2	20	80	8.9	410
COc1ccc(CNC2(CCC(C)(C)C)C(=O)C(C3=NS(=O)(=O)c4cc(NS(C)(=O)=O)ccc4N3)=C(O)c3ccccc32)cc1 (configuration not stated)	7.89	7.89					

SMILES	pEC50 (Hepatitis C virus)	pIC50 [1]	half-life [2] [h]	clearance [3] [mL/min/kg]	Cmax [4] [ng/mL]	bioavailability [5] [%]	AUC(0-inf) [6] [ng·h/mL]
CC(C)(C)CCC1(NCc2ccc(O)cc2)C(=O)C(C2=NS(=O)(=O)c3cc(NS(C)(=O)=O)ccc3N2)=C(O)c2ccccc21 (configuration not stated)	7.89	7.70					
CC(C)(C)CCC1(NCc2csc3ccccc23)C(=O)C(C2=NS(=O)(=O)c3cc(NS(C)(=O)=O)ccc3N2)=C(O)c2ccccc21 (configuration not stated)	7.89	7.72					
Cc1cccc(C)c1CNC1(CCC(C)(C)C)C(=O)C(C2=NS(=O)(=O)c3cc(NS(C)(=O)=O)ccc3N2)=C(O)c2ccccc21 (configuration not stated)	7.68	7.62	5	13	460	53.7	3500
COc1cccc(CNC2(CCC(C)C)C(=O)C(C3=NS(=O)(=O)c4cc(NS(C)(=O)=O)ccc4N3)=C(O)c3ccccc32)c1 (configuration not stated)	7.42	7.85					
CC(C)(C)CCC1(NC(=O)c2ccccc2)C(=O)C(C2=NS(=O)(=O)c3cc(NS(C)(=O)=O)ccc3N2)=C(O)c2ccccc21 (configuration not stated)		6.82					
CC(C)CCC1(NC(N)=O)C(=O)C(C2=NS(=O)(=O)c3cc(NS(C)(=O)=O)ccc3N2)=C(O)c2ccccc21 (configuration not stated)	6.24	7.57					
CC(C)(C)CCC1(NCc2ccco2)C(=O)C(C2=NS(=O)(=O)c3cc(NS(C)(=O)=O)ccc3N2)=C(O)c2ccccc21 (configuration not stated)	8.00	7.92					
CONC1(CCC(C)C)C(=O)C(C2=NS(=O)(=O)c3cc(NS(C)(=O)=O)ccc3N2)=C(O)c2ccccc21 (configuration not stated)	7.80	8.00					
CC(C)CCC1(NCc2ccccc2)C(=O)C(C2=NS(=O)(=O)c3cc(NS(C)(=O)=O)ccc3N2)=C(O)c2ccccc21 (configuration not stated)	7.47	7.72					
Cc1ccc(CNC2(CCC(C)(C)C)C(=O)C(C3=NS(=O)(=O)c4cc(NS(C)(=O)=O)ccc4N3)=C(O)c3ccccc32)cn1 (configuration not stated)	7.96	7.85	0.5	98.3		0	
CC(C)(C)CCC1(NCc2ccc(-c3ccccc3)cc2)C(=O)C(C2=NS(=O)(=O)c3cc(NS(C)(=O)=O)ccc3N2)=C(O)c2ccccc21 (configuration not stated)		7.57					
CON[C@]1(CCC(C)C)C(=O)C(C2=NS(=O)(=O)c3cc(NS(C)(=O)=O)ccc3N2)=C(O)c2ccccc21	7.92	8.22	0.6	45		34.1	350
CC(C)(C)CCC1(NCc2ccc3ccccc3c2)C(=O)C(C2=NS(=O)(=O)c3cc(NS(C)(=O)=O)ccc3N2)=C(O)c2ccccc21 (configuration not stated)	7.80	7.64	2.2	23.3	180	28.1	1020
COc1cccc(CNC2(CCC(C)(C)C)C(=O)C(C3=NS(=O)(=O)c4cc(NS(C)(=O)=O)ccc4N3)=C(O)c3ccccc32)c1 (configuration not stated)	7.70	7.89					
CC(C)(C)CCC1(NCc2ccccc2)C(=O)C(C2=NS(=O)(=O)c3cc(NS(C)(=O)=O)ccc3N2)=C(O)c2ccccc21 (configuration not stated)	8.00	7.77					
Cc1cccc(CNC2(CCC(C)(C)C)C(=O)C(C3=NS(=O)(=O)c4cc(NS(C)(=O)=O)ccc4N3)=C(O)c3ccccc32)n1 (configuration not stated)	7.89	7.82	1	28.3	150	33.8	1340
CC(C)CCC1(NC(=O)c2ccccc2)C(=O)C(C2=NS(=O)(=O)c3cc(NS(C)(=O)=O)ccc3N2)=C(O)c2ccccc21 (configuration not stated)		6.97					
